According to ChEMBL document CHEMBL1142063, “Synthesis of omeprazole analogues and evaluation of these as potential inhibitors of the multidrug efflux pump NorA of Staphylococcus aureus” (2007):

Each molecule was assayed on Staphylococcus aureus (assay: Increase in 5 ug moxifloxacin antibacterial activity against Staphylococcus aureus SA1199B mutant overexpressing NorA at 128 ug/ml by disk diffusion method). Conditions: not given.
Format: functional
Summary of the method: (§1)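 Agar diffusion on Mueller-Hinton agar (adjusted to 20 μg/ml Ca²⁺ and 10 μg/ml Mg²⁺), used plain or with the efflux inhibitor incorporated at the stated concentration. Disks were 5 μg for the fluoroquinolones and 30 μg for chloramphenicol. Plates were incubated overnight at 37°C, and inhibition zone diameters were measured. Values are means of at least three independent experiments.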

Row | SMILES | inhibition zone (IZ)
1 | [O-][S+](Cc1nc2ccccc2n2cccc12)c1nc2ccccc2[nH]1 (stereo not drawn) | 28 mm
2 | [O-][S+](Cc1nc2ccccc2n2cccc12)c1ccccn1 (stereo not drawn) | 27 mm
3 | Cn1ccnc1[S+]([O-])Cc1nc2ccccc2n2cccc12 (stereo not drawn) | 27 mm

What follows are molecules tested on Staphylococcus aureus (assay: Increase in 30 ug chloramphenicol antibacterial activity against Staphylococcus aureus SA1199B mutant overexpressing NorA at 128 ug/ml by disk diffusion method). Conditions: not given.
Format: functional
Summary of the method: as §1

Row | SMILES | inhibition zone (IZ)
4 | [O-][S+](Cc1nc2ccccc2n2cccc12)c1nc2ccccc2[nH]1 (stereo not drawn) | 25 mm
5 | [O-][S+](Cc1nc2ccccc2n2cccc12)c1ccccn1 (stereo not drawn) | 25 mm
6 | Cn1ccnc1[S+]([O-])Cc1nc2ccccc2n2cccc12 (stereo not drawn) | 25 mm

What follows are molecules tested on Staphylococcus aureus (assay: Increase in 5 ug ciprofloxacin antibacterial activity against Staphylococcus aureus SA1199B mutant overexpressing NorA at 128 ug/ml by disk diffusion method). Conditions: not given.
Format: functional
Summary of the method: as §1

Row | SMILES | inhibition zone (IZ)
7 | [O-][S+](Cc1nc2ccccc2n2cccc12)c1nc2ccccc2[nH]1 (stereo not drawn) | 19 mm
8 | [O-][S+](Cc1nc2ccccc2n2cccc12)c1ccccn1 (stereo not drawn) | 17 mm
9 | Cn1ccnc1[S+]([O-])Cc1nc2ccccc2n2cccc12 (stereo not drawn) | 14 mm

These molecules were tested on Staphylococcus aureus (assay: Antibacterial activity against Staphylococcus aureus SA1199B overexpressing NorA at 5 ug by disk diffusion method). Conditions: read-out: IZ.
Format: functional
Summary of the method: as §1

Row | SMILES | zone of inhibition at 5 µg/disc
10 | O=C(O)c1cn(C2CC2)c2cc(N3CCNCC3)c(F)cc2c1=O [CIPROFLOXACIN] | 13 mm
11 | CC1COc2c(N3CCN(C)CC3)c(F)cc3c(=O)c(C(=O)O)cn1c23 (stereo not drawn) [OFLOXACIN] | 27 mm
12 | CCn1cc(C(=O)O)c(=O)c2cc(F)c(N3CCNCC3)cc21 [NORFLOXACIN] | 27 mm
13 | COc1c(N2C[C@@H]3CCCN[C@@H]3C2)c(F)cc2c(=O)c(C(=O)O)cn(C3CC3)c12 [MOXIFLOXACIN] | 27 mm

What follows are molecules tested on Staphylococcus aureus (assay: Increase in 16 ug/ml Norfloxacin accumulation in wild type Staphylococcus aureus SA1199 at 128 ug/ml after 20 mins). Conditions: not given.
Format: functional
Summary of the method: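 Mid-exponential SA-1199 cells were washed and resuspended in 50 mM sodium phosphate, pH 7.0. They were exposed at time zero to norfloxacin at one-quarter MIC, alone or with EPI at 128 μg/ml. At 5–20 min, cells were spun through silicone-paraffin oil into orthophosphoric acid. Lysate norfloxacin was measured by C18 HPLC with fluorescence detection (ex 240, em 280 nm) and normalized to BCA protein (ng/mg). Triplicate experiments, mean reported.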

Row | SMILES | Activity
14 | [O-][S+](Cc1nc2ccccc2n2cccc12)c1nc2ccccc2[nH]1 (stereo not drawn) | 10%

These molecules were tested on Staphylococcus aureus (assay: Increase in 5 ug sparfloxacin antibacterial activity against Staphylococcus aureus SA1199B mutant overexpressing NorA at 128 ug/ml by disk diffusion method). Conditions: not given.
Format: functional
Summary of the method: as §1

Row | SMILES | inhibition zone (IZ)
15 | [O-][S+](Cc1nc2ccccc2n2cccc12)c1nc2ccccc2[nH]1 (stereo not drawn) | 28 mm
16 | [O-][S+](Cc1nc2ccccc2n2cccc12)c1ccccn1 (stereo not drawn) | 27 mm
17 | Cn1ccnc1[S+]([O-])Cc1nc2ccccc2n2cccc12 (stereo not drawn) | 27 mm

What follows are molecules tested on Staphylococcus aureus (assay: Increase in 16 ug/ml Norfloxacin accumulation in Staphylococcus aureus SA1199B mutant overexpressing NorA measured per milligram of cell protein at 128 ug/ml after 20 mins). Conditions: not given.
Format: functional, organism-based
Summary of the method: (§2)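 SA-1199B was grown to mid-exponential phase in MH broth (4–5 h, 37°C, shaken), then washed and resuspended in 50 mM sodium phosphate, pH 7.0. Cells got norfloxacin at one-quarter MIC, alone or with inhibitor at 128 μg/ml. At 5–20 min, cells were spun through silicone-paraffin oil into orthophosphoric acid. Norfloxacin was measured by HPLC fluorescence (ex 240/[…]) as ng/mg BCA protein. Means of triplicate experiments.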

Row | SMILES | Drug uptake
18 | [O-][S+](Cc1nc2ccccc2n2cccc12)c1nc2ccccc2[nH]1 (stereo not drawn) | 400 ng/mg

The molecules below were run on Staphylococcus aureus (assay: Increase in 16 ug/ml Norfloxacin accumulation in Staphylococcus aureus SA1199B mutant overexpressing NorA measured per mg of cell protein at 128 ug/ml after 5 mins). Conditions: not given.
Format: functional, organism-based
Summary of the method: as §2

Row | SMILES | Drug uptake
19 | [O-][S+](Cc1nc2ccccc2n2cccc12)c1nc2ccccc2[nH]1 (stereo not drawn) | 270 ng/mg

The molecules below were run on Staphylococcus aureus (assay: Increase in 5 ug levofloxacin antibacterial activity against Staphylococcus aureus SA1199B mutant overexpressing NorA at 128 ug/ml by disk diffusion method). Conditions: not given.
Format: functional
Summary of the method: as §1

Row | SMILES | inhibition zone (IZ)
20 | [O-][S+](Cc1nc2ccccc2n2cccc12)c1nc2ccccc2[nH]1 (stereo not drawn) | 24 mm
21 | [O-][S+](Cc1nc2ccccc2n2cccc12)c1ccccn1 (stereo not drawn) | 22 mm
22 | Cn1ccnc1[S+]([O-])Cc1nc2ccccc2n2cccc12 (stereo not drawn) | 22 mm

The molecules below were run on Staphylococcus aureus (assay: Increase in 5 ug Norfloxacin antibacterial activity against Staphylococcus aureus SA1199B mutant overexpressing NorA at 128 ug/ml by disk diffusion method). Conditions: not given.
Format: functional
Summary of the method: as §1

Row | SMILES | inhibition zone (IZ)
23 | [O-][S+](Cc1nc2ccccc2n2cccc12)c1nc2ccccc2[nH]1 (stereo not drawn) | 10 mm
24 | [O-][S+](Cc1nc2ccccc2n2cccc12)c1ccccn1 (stereo not drawn) | 6 mm
25 | Cn1ccnc1[S+]([O-])Cc1nc2ccccc2n2cccc12 (stereo not drawn) | 6 mm

The molecules below were run on Staphylococcus aureus (assay: Increase in 2 ug/ml Norfloxacin antibacterial activity against wild type Staphylococcus aureus SA1199 at 128 ug/ml by checker board method). Conditions: not given.
Format: functional

Row | SMILES | MIC
26 | [O-][S+](Cc1nc2ccccc2n2cccc12)c1nc2ccccc2[nH]1 (stereo not drawn) | 1 µg/mL
27 | [O-][S+](Cc1nc2ccccc2n2cccc12)c1ccccn1 (stereo not drawn) | 2 µg/mL
28 | Cn1ccnc1[S+]([O-])Cc1nc2ccccc2n2cccc12 (stereo not drawn) | 2 µg/mL

These molecules were tested on Staphylococcus aureus (assay: Antibacterial activity against Staphylococcus aureus). Conditions: not given.
Format: functional
Summary of the method: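 Tube broth dilution MIC against SA-1199 and NorA-overproducing SA-1199B in Mueller-Hinton broth with 20 μg/ml Ca²⁺ and 10 μg/ml Mg²⁺. Inoculum was a 4–5 h 37°C culture diluted 1/10 (≈10⁶ CFU/ml). Compound range was 512 to 1 μg/ml, dissolved in DMSO (final ≤4%).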

Row | SMILES | MIC
29 | [O-][S+](Cc1nc2ccccc2n2cccc12)c1nc2ccccc2[nH]1 (stereo not drawn) | > 512 µg/mL
30 | [O-][S+](Cc1nc2ccccc2n2cccc12)c1ccccn1 (stereo not drawn) | > 512 µg/mL
31 | Cn1ccnc1[S+]([O-])Cc1nc2ccccc2n2cccc12 (stereo not drawn) | > 512 µg/mL

Each molecule was assayed on Staphylococcus aureus (assay: Increase in 16 ug/ml Norfloxacin accumulation in Staphylococcus aureus SA1199B mutant overexpressing NorA at 128 ug/ml after 20 mins). Conditions: not given.
Format: functional
Summary of the method: as §2

Row | SMILES | Activity
32 | [O-][S+](Cc1nc2ccccc2n2cccc12)c1nc2ccccc2[nH]1 (stereo not drawn) | 40%

Each molecule was assayed on Staphylococcus aureus (assay: Increase in 64 ug/ml Norfloxacin antibacterial activity against Staphylococcus aureus SA1199B mutant overexpressing NorA at 128 ug/ml by checker board method). Conditions: not given.
Format: functional

Row | SMILES | MIC
33 | [O-][S+](Cc1nc2ccccc2n2cccc12)c1nc2ccccc2[nH]1 (stereo not drawn) | 16 µg/mL
34 | [O-][S+](Cc1nc2ccccc2n2cccc12)c1ccccn1 (stereo not drawn) | 32 µg/mL
35 | Cn1ccnc1[S+]([O-])Cc1nc2ccccc2n2cccc12 (stereo not drawn) | 32 µg/mL

What follows are molecules tested on Staphylococcus aureus (assay: Increase in 5 ug ofloxacin antibacterial activity against Staphylococcus aureus SA1199B mutant overexpressing NorA at 128 ug/ml by disk diffusion method). Conditions: not given.
Format: functional
Summary of the method: as §1

Row | SMILES | inhibition zone (IZ)
36 | [O-][S+](Cc1nc2ccccc2n2cccc12)c1nc2ccccc2[nH]1 (stereo not drawn) | 23 mm
37 | [O-][S+](Cc1nc2ccccc2n2cccc12)c1ccccn1 (stereo not drawn) | 20 mm
38 | Cn1ccnc1[S+]([O-])Cc1nc2ccccc2n2cccc12 (stereo not drawn) | 19 mm
